This is one part of a sample in which hits are shown more often than they occur.
NOD2-RIPK2 inh: blocks binding of human NOD2 to RIPK2; CHO BLA complementation NOD2-RIPK2, CCF4 ratio; O43353; hit rate 0.38% among 360,000; inhibition, % at 4.98 µM; in the data active = inhibition above about 21%
CHOP inh: blocks CHOP induction under ER stress; CHO-K1 CHOP-promoter luciferase, tunicamycin-induced, 15-18 h; inhibition, % at 10 µM; hit rate 3.8% among 220,000; AID 2732;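 active = compounds that reduced the stress-induced luciferase reporter signal by more than about 70% of percent inhibition, limit read from the data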
XBP1 UPR activ: activators of adaptive arm of unfolded protein response (XBP1) | CHO-XBP1 luciferase reporter, IRE1-XBP1 UPR activation, luminescence; percent of tunicamycin response, DMSO as zero | activation, % at 20 µM | hit rate 0.33% among 330,000;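 active = versus positive control, 20 µM dose yields 30% or more activation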
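Assay system: CHO-XBP1 luciferase reporter cells; Schedule: 6 h treatment, 37 °C; Detection: glow luminescence from Steady-Glo reagent; Benchmarks: high control tunicamycin 10 µg/mL final, low control DMSO vehicle only.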
TLR9-MyD88 inh: TLR9-MyD88 interaction inhibition; CHO BLA complementation TLR9-MyD88, CCF4 FRET ratio; hit rate 0.21% among 340,000; inhibition, % at 4.98 µM;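 active = inhibition above the mean over all tested compounds plus 3 SD, cut at about 21% in these data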
CHOP UPR activ: apoptotic UPR (CHOP) activation; hit rate 0.34% among 330,000; CHO-CHOP luciferase reporter, luminescence; percent of tunicamycin response over DMSO baseline; activation, % at 10 µM;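 active = at 10 µM dose, activation of 40% or more, normalized to positive control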
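Test system: CHO CHOP reporter cells. Input: 500 CHO-CHOP cells per well. Medium: F12 with 10% FBS. Technique: luciferase luminescence. Measure: percent activation relative to tunicamycin control. Dosing: 10 µM compound, 0.5% DMSO. Timing: 16-18 h cell attachment, then 6 h compound exposure, 37 °C.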
TLR4-MyD88 BLA: blocks binding of human TLR4 to MyD88; O00206+Q99836; HeLa CL3-4 TLR4/MyD88 BLA complementation, FRET ratio; inhibition, % at 8.4 µM; hit rate 0.18% among 200,000; AID 861; in the data active = inhibition above about 25%
Of the large screens only hits and unclear results are named; the others gave an inactive call.

Cc1ccccc1/C=N/Nc1nc2ccccc2[nH]1	none
C=C(CN(C)C)C(=O)c1cc(OC)c(OC)cc1OC	none (no result: CHOP inh, XBP1 UPR activ, CHOP UPR activ, TLR4-MyD88 BLA)
Cc1ccc(-c2nnn(CC(=O)N(c3cccc(F)c3)C(C(=O)NC(C)(C)C)c3ccco3)n2)o1 (stereo not given)	CHOP inh 95
COc1ccc(NC(=S)N(CCc2c(C)[nH]c3ccc(C)cc23)Cc2cccs2)cc1	none
COc1ccc2c(c1)CCc1c(C(=O)NCc3ccc(Cl)cc3)noc1-2	none
CNS(=O)(=O)c1cccc(C(=O)OCc2cc(Cl)cc3c2OCOC3)c1	CHOP inh 74.8
Cc1ccc(-c2nc3c(c(=O)c4ccccc4n3C)c(=O)n2-c2ccc(F)cc2)cc1	none (no result: TLR4-MyD88 BLA)
C=CCN=C1NN=C(c2ccc3c(c2)OCCO3)CS1	CHOP inh 70.6
Cc1ccc(C)c(Oc2cc(NC(=O)CCCn3nc(C)c([N+](=O)[O-])c3C)cc([N+](=O)[O-])c2)c1	CHOP inh 80
C(=C\c1ccccc1)/CN1CCN(c2ncnc3c2oc2ccccc23)CC1	CHOP inh 94
Nc1[nH]c(C(=O)c2ccccc2)c(-c2cccnc2)c1C(=O)NC1CCCCC1	none (no result: CHOP inh, XBP1 UPR activ, TLR9-MyD88 inh, CHOP UPR activ, TLR4-MyD88 BLA)
CCC(CC)C(=O)Nc1cc(C)c2c(=O)oc3ccccc3c2n1	CHOP inh 79 (no result: TLR4-MyD88 BLA)
O=C1c2ccccc2C(=O)C1c1ccccn1	none (no result: TLR4-MyD88 BLA)
Cc1nc(Nc2ccc(Cl)c(Cl)c2)sc1C(=O)Nc1ccccc1	CHOP inh 96
CC(OC(=O)c1ccc(-n2cnnn2)cc1)C(=O)N(C)c1ccccc1 (stereo not given)	none (no result: CHOP inh, TLR4-MyD88 BLA)
CCCCCn1c(Sc2nc3ccccc3s2)nc2c1c(=O)[nH]c(=O)n2C	CHOP inh 76
COc1ccc(C2c3c(-c4ccccc4O)n[nH]c3C(=O)N2Cc2ccco2)cc1OC (stereo not given)	none (no result: TLR4-MyD88 BLA)
NC(=O)c1cccc(Nc2nc(C(N)COCc3ccccc3)cs2)n1 (stereo not given)	none (no result: CHOP inh, XBP1 UPR activ, TLR9-MyD88 inh, CHOP UPR activ, TLR4-MyD88 BLA)
Clc1ccc(-n2ncc3c(NCc4ccco4)ncnc32)cc1	none
COCCNC(=O)c1cc2c(c(-c3cccc(C#Cc4ccc(OC)c(OC)c4)c3)n1)[C@H](CCO)N(S(=O)C(C)(C)C)C2 (stereo not given in full)	none (no result: CHOP inh, XBP1 UPR activ, TLR9-MyD88 inh, CHOP UPR activ, TLR4-MyD88 BLA)
CCC(Sc1nc2ccc(C)cc2[nH]1)C(=O)O (stereo not given)	none
O=C(Nc1ccc(Cl)c(Cl)c1)Nc1ccc(Br)cc1F	CHOP inh 101
C[n+]1c2n(c3ccccc31)N=C(c1cc(C(C)(C)C)c(O)c(C(C)(C)C)c1)CS2	CHOP inh 73
CCCCNC(=O)C(NC(=O)c1ccc(=O)[nH]c1)C(=O)c1ccccc1 (stereo not given)	none (no result: CHOP inh, XBP1 UPR activ, TLR9-MyD88 inh, CHOP UPR activ, TLR4-MyD88 BLA)
CCC[C@H]1NC(=O)[C@H](C)N(C)C(=O)C(C)(C)C(=O)C(C)NC(=O)[C@H](Cc2ccc(OC)cc2)N(C)C(=O)[C@H](C(C)C)N(C)C(=O)CNC(=O)[C@H](CC(C)C)N(C)C(=O)CNC(=O)[C@H]([C@@H](C)CC)OC(=O)[C@H]1C (stereo not given in full)	CHOP UPR activ 44 (no result: NOD2-RIPK2 inh, CHOP inh, TLR9-MyD88 inh, TLR4-MyD88 BLA)
O=C(/C=C/c1cn(CC(O)CN2CCOCC2)c2ccccc12)c1cccs1 (stereo not given)	none (no result: NOD2-RIPK2 inh, TLR9-MyD88 inh, TLR4-MyD88 BLA)
Cc1ccc(NS(=O)(=O)c2cc([N+](=O)[O-])ccc2NNC(=S)Nc2cc(C)ccc2C)c(C)c1	CHOP inh 89
CCCCNC(=O)C(C1CCCCC1)N(CCN(C)C)C(=O)CCCN1C(=O)NC(c2ccc(-c3ccccc3)cc2)C(C(=O)OCc2ccccc2)=C1C (stereo not given)	XBP1 UPR activ 40.7 (no result: NOD2-RIPK2 inh, CHOP inh, TLR4-MyD88 BLA)
CCCN1C(=O)c2ccccc2NC1c1ccc(Cl)c(Cl)c1 (stereo not given)	none (no result: CHOP inh, TLR4-MyD88 BLA)
CCn1c(SCC(=O)Nc2ccc3c(c2)oc2ccccc23)nnc1-c1ccc(N)cc1	CHOP inh 95
CC12CCC(C(N)C1=O)C2(C)C (stereo not given)	none (no result: CHOP inh, XBP1 UPR activ, CHOP UPR activ, TLR4-MyD88 BLA)
CNc1nnc(-c2cc3cc(Cl)ccc3oc2=O)s1	CHOP inh 78
Cc1cccc(N(C(=O)CNC(=O)c2ccco2)C(C(=O)NC2CCCCC2)c2cccnc2)c1 (stereo not given)	none (no result: CHOP inh, TLR4-MyD88 BLA)
CC(C)(C)c1ccc(OCCCC(=O)Nc2nnc(C3CC3)s2)cc1	none (no result: CHOP inh, XBP1 UPR activ, CHOP UPR activ, TLR4-MyD88 BLA)
CC1=NOC(=O)/C1=C\c1ccc(-c2ccc(Br)cc2)o1	none (no result: XBP1 UPR activ, CHOP UPR activ)
Cc1cccc(NC(=O)c2cc([N+](=O)[O-])ccc2NC2CCCCC2)c1	CHOP inh 73
Cc1ccc(Cl)cc1N1CCN(C(=O)c2ccc(NS(=O)(=O)c3c(C)noc3C)cc2)CC1	none
Cc1cccc(S(=O)(=O)N2C[C@@H](O)COC[C@@H]3O[C@H](CC(=O)NCCCN4CCOCC4)CC[C@H]32)c1	none (no result: CHOP inh, XBP1 UPR activ, TLR9-MyD88 inh, CHOP UPR activ, TLR4-MyD88 BLA)
CCN(CC)C(=O)C1=C(C)N(CCC2=CCCCC2)C(=O)C(CC(=O)NCCc2ccccn2)C1 (stereo not given)	none (no result: CHOP inh, XBP1 UPR activ, CHOP UPR activ, TLR4-MyD88 BLA)
Cc1cc2occ(CC(=O)Nc3nnc(C4CC4)s3)c2cc1C	CHOP inh 90
Cc1ccc(/C(O)=C/C(=O)C(=O)NNC(=O)C(O)(c2ccccc2)c2ccccc2)cc1	CHOP inh 85
CC(C)(C)OC(=O)N[C@@H](Cc1ccccc1)c1nnc(SCC(=O)c2ccc(Cl)cc2)o1	CHOP inh 86
O=C1CC(c2ccco2)CC(O)=C1C=Nc1ccc(Br)cc1 (stereo not given)	CHOP inh 87
CCCCNC(=O)CCc1c(C)nc2c(c(C)nn2-c2ccccc2)c1C	none (no result: CHOP inh, TLR4-MyD88 BLA)
O=C(CC1SC(=O)NC1=O)Nc1ccc(Cl)cc1 (stereo not given)	none
O=C1c2cccc3cccc(c23)C(=O)N1c1ccc2ncccc2c1	CHOP inh 89
O=C(Nc1cc2c(oc1=O)CCCC2=O)c1ccccc1	CHOP inh 76.1
CC(=O)c1cccc(NS(=O)(=O)c2ccc(N/C=C/C(=O)c3ccc(F)cc3)cc2)c1	CHOP inh 83
O=C(c1cc2nc(-c3ccc(F)cc3)cc(C(F)(F)F)n2n1)N1CCCCC1c1cccnc1 (stereo not given)	CHOP inh 73
CC(=O)Oc1cccc(C2=CC(=O)CC(C)(C)C2=O)c1	none (no result: CHOP inh, XBP1 UPR activ, CHOP UPR activ, TLR4-MyD88 BLA)
CCOc1ccc2nc(NC(=O)c3cccc(-c4cc5ccccc5oc4=O)c3)sc2c1	CHOP inh 91.7 (no result: XBP1 UPR activ, CHOP UPR activ)
COc1ccc(N=Cc2cc3c(cc2O)OC(N)=C(C#N)C3c2ccccc2)cc1 (stereo not given)	CHOP inh 80.3
Cc1ccccc1N(CC(=O)N/N=C/c1ccc(F)cc1)C(=O)c1ccccc1	CHOP inh 89
COc1cc(NC(=O)c2ccco2)c(OC)cc1NC(=O)CCC(=O)Nc1cc(C)cc(C)c1	CHOP inh 76
CCOc1ccc(C(=O)c2cc([N+](=O)[O-])ccc2Cl)cc1	CHOP inh 82
CCOC(=O)c1cccc(NC(=O)CCc2nc(-c3ccc(C)cc3)no2)c1	none
CCC(=O)N1CCC1(C)C(=O)Nc1cc(OC)ccc1OC (stereo not given)	none (no result: CHOP inh, XBP1 UPR activ, TLR9-MyD88 inh, CHOP UPR activ, TLR4-MyD88 BLA)
COc1ccc(CN2CCC3CC2c2cc(Cl)ccc23)cc1 (stereo not given)	none (no result: CHOP inh, XBP1 UPR activ, CHOP UPR activ, TLR4-MyD88 BLA)
CCOc1ccc(NS(=O)(=O)c2ccc(NS(C)(=O)=O)cc2)cc1	none
Cc1cccc(NC(=S)NC(C)(C)CC(C)(C)C)c1	CHOP inh 85
COc1ccc(N2CCN(C(c3cccc(OC)c3OC)c3nnnn3C3CCCC3)CC2)cc1 (stereo not given)	CHOP inh 74
C[N+]1=C(/C=C/Nc2ccccc2Cl)C(C)(C)c2ccccc21	none
CCCc1ccc(C(=O)N2CCN(c3ccccc3OCC)CC2)cc1	CHOP inh 70.7
C=CCN1C(=O)/C(=C2/Sc3ccc(OC)cc3N2C)SC1=Nc1ccccc1	CHOP inh 74

Screening data as filed in PubChem.
